Measurements as given in ChEMBL document CHEMBL1131250 (J Med Chem, 1998).

Tests used:
[1] = target: 5-hydroxytryptamine receptor 1B (Gorilla gorilla, UniProt Q9N2B7); assay: The compound was tested for CNS binding affinity towards 5-hydroxytryptamine 1B receptor from cloned gorilla membranes expressed in cultured HEK 293 cells; type: cell-based, HEK293
[2] = target: T1, 5-hydroxytryptamine receptor 1A (Homo sapiens, UniProt P08908); assay: The compound was tested for CNS binding affinity towards 5-hydroxytryptamine 1A receptor from cloned Human membranes.
T1 sequence (P08908 whole entry): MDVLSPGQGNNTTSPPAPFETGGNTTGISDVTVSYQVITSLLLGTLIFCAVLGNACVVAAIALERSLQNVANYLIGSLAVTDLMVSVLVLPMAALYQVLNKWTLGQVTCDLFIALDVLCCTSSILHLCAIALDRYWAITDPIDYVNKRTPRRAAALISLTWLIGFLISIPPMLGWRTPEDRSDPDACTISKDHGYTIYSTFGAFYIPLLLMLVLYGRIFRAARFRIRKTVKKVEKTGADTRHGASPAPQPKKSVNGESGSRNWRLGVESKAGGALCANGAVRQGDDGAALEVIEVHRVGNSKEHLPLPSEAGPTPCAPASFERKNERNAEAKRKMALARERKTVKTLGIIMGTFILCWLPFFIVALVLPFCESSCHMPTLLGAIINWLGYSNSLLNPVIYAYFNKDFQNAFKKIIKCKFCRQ
Summary of the method: (§1)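 Radioligand binding on membranes from cloned human receptors (5-HT1A, 5-HT2A, D2, D4). Ki values reported.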

D(4) dopamine receptor [3] = target: T2, D(4) dopamine receptor (Homo sapiens, UniProt P21917); assay: The compound was tested for CNS binding affinity towards Dopamine receptor D4 from cloned Human membranes; Inactive
T2 sequence (P21917 whole entry): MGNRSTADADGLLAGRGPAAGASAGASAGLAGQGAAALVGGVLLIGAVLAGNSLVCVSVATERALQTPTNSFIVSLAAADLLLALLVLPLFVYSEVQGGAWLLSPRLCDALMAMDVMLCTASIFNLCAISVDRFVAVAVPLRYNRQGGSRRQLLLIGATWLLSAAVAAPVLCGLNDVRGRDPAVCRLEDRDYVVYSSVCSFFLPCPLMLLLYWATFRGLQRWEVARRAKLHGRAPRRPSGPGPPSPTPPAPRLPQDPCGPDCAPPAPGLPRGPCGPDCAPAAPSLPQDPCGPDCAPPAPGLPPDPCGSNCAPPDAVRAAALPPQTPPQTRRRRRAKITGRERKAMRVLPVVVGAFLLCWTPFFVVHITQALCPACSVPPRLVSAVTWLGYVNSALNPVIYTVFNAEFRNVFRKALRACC

D(2) dopamine receptor [4] = target: T3, D(2) dopamine receptor (Homo sapiens, UniProt P14416); assay: The compound was tested for CNS binding affinity towards Dopamine receptor D2 from cloned Human membranes.; summary of the method: as §1
[5] = target: T4, 5-hydroxytryptamine receptor 2A (Homo sapiens, UniProt P28223); assay: The compound was tested for CNS binding affinity towards 5-hydroxytryptamine 2A receptor from cloned Human membranes.; summary of the method: as §1
Cavia porcellus [6] = assay: The compound (25umol/kg, sc) was tested for hypothermic response for 60 mins and in Guinea pig; type: functional
Summary of the method: (§2)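 Guinea pigs dosed subcutaneously. Body temperature change read at 30 and 60 min after dosing. Response given as the difference in °C from vehicle-treated controls, as mean ± SEM, n = 4-5 per group. Significance tested against vehicle.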

D(4) dopamine receptor [7] = target: T2, D(4) dopamine receptor; assay: The compound was tested for CNS binding affinity towards Dopamine receptor D4 from cloned Human membranes.; summary of the method: as §1
Cavia porcellus [8] = assay: The compound (50umol/kg, sc) was tested for hypothermic response for 30 mins in Guinea pig; type: functional; summary of the method: as §2
Cavia porcellus [9] = assay: The compound (25umol/kg, sc) was tested for hypothermic response for 30 mins in Guinea pig; type: functional; summary of the method: as §2
Cavia porcellus [10] = assay: The compound (100umol/kg, sc) was tested for hypothermic response for 60 mins and in Guinea pig; type: functional; summary of the method: as §2
Cavia porcellus [11] = assay: The compound (100umol/kg, sc) was tested for hypothermic response for 30 mins in Guinea pig; type: functional; summary of the method: as §2
Cavia porcellus [12] = assay: The compound (50umol/kg, sc) was tested for hypothermic response for 60 mins and in Guinea pig; type: functional; summary of the method: as §2
[13] = target: T4, 5-hydroxytryptamine receptor 2A; assay: The compound was tested for CNS binding affinity towards 5-hydroxytryptamine 2A receptor from cloned Human membranes
D(2) dopamine receptor [14] = target: T3, D(2) dopamine receptor; assay: The compound was tested for CNS binding affinity towards Dopamine receptor D2 from cloned Human membranes; summary of the method: as §1
[15] = target: T1, 5-hydroxytryptamine receptor 1A; assay: The compound was tested for CNS binding affinity towards 5-hydroxytryptamine 1A receptor from cloned Human membranes; summary of the method: as §1
D(4) dopamine receptor [16] = target: T2, D(4) dopamine receptor; assay: The compound was tested for CNS binding affinity towards Dopamine receptor D4 from cloned Human membranes; summary of the method: as §1
Cavia porcellus [17] = assay: The compound (25umol/kg, sc) was tested for hypothermic response for 60 mins in Guinea pig; type: functional
Summary of the method: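 Guinea pigs received compound subcutaneously (doses 25–100 μmol/kg across groups), and body temperature change was read at 30 and 60 min after dosing. The hypothermic response is the difference in °C from vehicle-treated controls, reported as mean ± SEM (n = 4–5), with significance tested against vehicle.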

Sequence of 5-hydroxytryptamine receptor 1B (Q9N2B7 whole entry): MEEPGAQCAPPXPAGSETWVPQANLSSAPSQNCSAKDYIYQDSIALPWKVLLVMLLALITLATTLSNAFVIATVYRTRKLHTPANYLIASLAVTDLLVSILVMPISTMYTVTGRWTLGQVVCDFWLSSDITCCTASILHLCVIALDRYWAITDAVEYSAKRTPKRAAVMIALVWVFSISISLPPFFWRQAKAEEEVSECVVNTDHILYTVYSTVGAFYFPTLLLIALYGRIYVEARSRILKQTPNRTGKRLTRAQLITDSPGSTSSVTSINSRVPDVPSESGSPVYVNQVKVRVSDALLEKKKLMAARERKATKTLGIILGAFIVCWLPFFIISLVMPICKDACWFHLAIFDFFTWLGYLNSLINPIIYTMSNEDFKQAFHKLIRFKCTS
T3 sequence (P14416 whole entry): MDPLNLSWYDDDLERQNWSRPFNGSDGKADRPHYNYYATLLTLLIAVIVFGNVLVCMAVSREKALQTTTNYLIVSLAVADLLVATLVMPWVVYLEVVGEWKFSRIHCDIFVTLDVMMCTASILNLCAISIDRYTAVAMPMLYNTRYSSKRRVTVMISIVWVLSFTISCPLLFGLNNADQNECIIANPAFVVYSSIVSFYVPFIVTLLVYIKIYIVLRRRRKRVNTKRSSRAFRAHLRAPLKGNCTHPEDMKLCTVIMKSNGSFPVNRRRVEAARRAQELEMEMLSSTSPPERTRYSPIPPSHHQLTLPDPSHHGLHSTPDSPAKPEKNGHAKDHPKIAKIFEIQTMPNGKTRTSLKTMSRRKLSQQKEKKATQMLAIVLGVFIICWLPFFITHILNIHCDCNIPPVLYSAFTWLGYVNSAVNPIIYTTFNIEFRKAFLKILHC
T4 sequence (P28223 whole entry): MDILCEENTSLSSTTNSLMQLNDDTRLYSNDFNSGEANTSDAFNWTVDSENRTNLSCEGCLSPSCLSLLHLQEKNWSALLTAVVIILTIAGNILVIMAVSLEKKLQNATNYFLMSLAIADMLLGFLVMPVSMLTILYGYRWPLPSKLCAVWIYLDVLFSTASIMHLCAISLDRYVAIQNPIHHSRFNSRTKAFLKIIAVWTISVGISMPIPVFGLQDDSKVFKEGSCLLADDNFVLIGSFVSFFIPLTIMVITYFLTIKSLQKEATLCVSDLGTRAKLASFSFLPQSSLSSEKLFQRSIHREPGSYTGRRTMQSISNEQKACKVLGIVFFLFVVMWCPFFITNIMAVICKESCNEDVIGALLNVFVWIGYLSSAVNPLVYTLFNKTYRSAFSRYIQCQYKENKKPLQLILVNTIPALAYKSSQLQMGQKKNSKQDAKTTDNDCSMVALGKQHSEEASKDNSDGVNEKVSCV

Ki [1] [nM]	Ki [2] [nM]	Ki (D(4) dopamine receptor [3])	Ki (D(2) dopamine receptor [4]) [nM]	SMILES	other results
150000	> 3360	Not Active	158	CNC(=O)c1ccc2c(c1)CCO[C@@H]2CCN1CCN(c2ccc(OC)cc2)CC1	Ki [5]: 586 nM
5780	1090		241	CNC(=O)c1ccc2c(c1)CCO[C@H]2CCN1CCN(c2ccc(OC)cc2)CC1	Hypothermic effect (Cavia porcellus [6]): -0.54 °C; Ki (D(4) dopamine receptor [7]): > 3700 nM; Hypothermic effect (Cavia porcellus [8]): -1.84 °C; Hypothermic effect (Cavia porcellus [9]): -0.8 °C; Hypothermic effect (Cavia porcellus [10]): -1.52 °C; Hypothermic effect (Cavia porcellus [11]): -1.38 °C; Hypothermic effect (Cavia porcellus [12]): -2.34 °C; Ki [13]: 168 nM
26000	> 3360		386	COc1ccc(N2CCN(CC[C@H]3OCCc4cc(C(N)=O)ccc43)CC2)cc1	
5860				COc1ccc(N2CCN(CCC3OCCc4cc(C(N)=O)ccc43)CC2)cc1 (configuration not stated)	Ki (D(2) dopamine receptor [14]): 348 nM; Ki [15]: 2460 nM; Ki (D(4) dopamine receptor [16]): 1050 nM
3020	967	Not Active	325	COc1ccc(N2CCN(CC[C@@H]3OCCc4cc(C(N)=O)ccc43)CC2)cc1	Hypothermic effect (Cavia porcellus [8]): -1.42 °C; Hypothermic effect (Cavia porcellus [12]): -1.14 °C
7240	899		1430	COc1ccc(N2CCN(CCC3OCCc4ccccc43)CC2)cc1 (configuration not stated)	Ki (D(4) dopamine receptor [7]): 2.4 nM; Ki [13]: 76 nM

SMILES	Ki [1] [nM]	Ki [2] [nM]	Ki (D(4) dopamine receptor [3])	Ki (D(2) dopamine receptor [4]) [nM]	other results
CNS(=O)(=O)Cc1ccc2[nH]cc(CCN(C)C)c2c1			Not Active	> 218	Hypothermic effect (Cavia porcellus [17]): -0.14
